Laboratory results: ChEMBL document CHEMBL1165943, “Design and synthesis of new anticancer pyrimidines with multiple-kinase inhibitory effect” (Bioorg Med Chem, 2010)

Experiments:
Type in all cases: functional
[1] = tested on: NCI-H522; test: Cytotoxicity against human NCI-H522 cells assessed as cell growth at 10 uM; conditions: Homo sapiens, NCI-H522; read-out: Activity
Method in brief: (§1)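 Single-dose screen at 10 μM across the 60-cell-line panel. Cells grown in RPMI 1640 with 5% FBS and 2 mM L-glutamine, seeded at 5,000–40,000 cells/well according to doubling time, and treated 24 h later. Exposure lasted 48 h at 37 °C, 5% CO₂. Adherent cells were fixed with cold TCA, suspension cells were fixed settled, and both were stained with SRB and read at 515 nm. Growth % was recorded, with inhibition % = 100 − growth %.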

[2] = tested on: HCC 2998; test: Cytotoxicity against human HCC2998 cells assessed as cell growth at 10 uM; conditions: Homo sapiens, HCC 2998; read-out: Activity
Method in brief: (§2)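 Single-concentration screen at 10 μM across the 60-cell-line panel (nine tissue types); growth percentage recorded per cell line, with inhibition taken as 100 minus growth percentage.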

[3] = tested on: HOP-62; test: Cytotoxicity against human HOP62 cells assessed as cell growth at 10 uM; conditions: Homo sapiens, HOP-62; read-out: Activity; method in brief: as §2
[4] = tested on: HT-29; test: Cytotoxicity against human HT-29 cells assessed as cell growth at 10 uM; conditions: Homo sapiens, HT-29; read-out: Activity; method in brief: as §2
[5] = tested on: HL-60(TB); test: Cytotoxicity against human HL-60(TB) cells assessed as cell growth at 10 uM; conditions: Homo sapiens, HL-60; read-out: Activity
Method in brief: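 Single-concentration 10 µM screen of HL-60(TB) within the 60-line panel, grown in RPMI 1640 with 5% FBS. The drug from DMSO stock is incubated 48 h at 37 °C, settled cells are TCA-fixed and SRB-stained, and absorbance is read at 515 nm. Percent growth is reported, and inhibition % is taken as 100 minus growth %.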

[6] = tested on: MOLT-4; test: Cytotoxicity against human MOLT4 cells assessed as cell growth at 10 uM; conditions: Homo sapiens, MOLT-4; read-out: Activity; method in brief: as §1
[7] = tested on: A498; test: Cytotoxicity against human A498 cells assessed as cell growth at 10 uM; conditions: Homo sapiens, A498; read-out: Activity; method in brief: as §2
[8] = tested on: NCI-H23; test: Cytotoxicity against human NCI-H23 cells assessed as cell growth at 10 uM; conditions: Homo sapiens, NCI-H23; read-out: Activity; method in brief: as §1
[9] = tested on: OVCAR-8; test: Cytotoxicity against human OVCAR8 cells assessed as cell growth at 10 uM; conditions: Homo sapiens, OVCAR-8; read-out: Activity; method in brief: as §1
[10] = tested on: SK-MEL-2; test: Cytotoxicity against human SK-MEL-2 cells assessed as cell growth at 10 uM; conditions: Homo sapiens, SK-MEL-2; read-out: Activity; method in brief: as §1
[11] = tested on: SNB-75; test: Cytotoxicity against human SNB75 cells assessed as cell growth at 10 uM; conditions: Homo sapiens, SNB-75; read-out: Activity; method in brief: as §1
[12] = tested on: LOX IMVI; test: Cytotoxicity against human LOXIMVI cells assessed as cell growth at 10 uM; conditions: Homo sapiens, LOX IMVI; read-out: Activity; method in brief: as §1
[13] = tested on: K562; test: Cytotoxicity against human K562 cells assessed as cell growth at 10 uM; conditions: Homo sapiens, K562; read-out: Activity; method in brief: as §1
[14] = tested on: IGROV-1; test: Cytotoxicity against human IGROV1 cells assessed as cell growth at 10 uM; conditions: Homo sapiens, IGROV-1; read-out: Activity; method in brief: as §1
[15] = tested on: HCT-15; test: Cytotoxicity against human HCT15 cells assessed as cell growth at 10 uM; conditions: Homo sapiens, HCT-15; read-out: Activity; method in brief: as §2
[16] = tested on: U-251; test: Cytotoxicity against human U251 cells assessed as cell growth at 10 uM; conditions: Homo sapiens, U-251; read-out: Activity; method in brief: as §1
[17] = tested on: 786-0; test: Cytotoxicity against human 786-0 cells assessed as cell growth at 10 uM; conditions: Homo sapiens, 786-0; read-out: Activity; method in brief: as §2
[18] = tested on: MDA-MB-231; test: Cytotoxicity against human MDA-MB-231 cells assessed as cell growth at 10 uM; conditions: Homo sapiens, MDA-MB-231; read-out: Activity; method in brief: as §1
[19] = tested on: UACC-62; test: Cytotoxicity against human UACC62 cells assessed as cell growth at 10 uM; conditions: Homo sapiens, UACC-62; read-out: Activity; method in brief: as §1
[20] = tested on: CAKI-1; test: Cytotoxicity against human Caki1 cells assessed as cell growth at 10 uM; conditions: Homo sapiens, CAKI-1; read-out: Activity; method in brief: as §2
[21] = tested on: T47D; test: Cytotoxicity against human T47D cells assessed as cell growth at 10 uM; conditions: Homo sapiens, T47D; read-out: Activity; method in brief: as §1
[22] = tested on: ACHN; test: Cytotoxicity against human ACHN cells assessed as cell growth at 10 uM; conditions: Homo sapiens, ACHN; read-out: Activity; method in brief: as §2
[23] = tested on: NCI-H226; test: Cytotoxicity against human NCI-H226 cells assessed as cell growth at 10 uM; conditions: Homo sapiens, NCI-H226; read-out: Activity; method in brief: as §1
[24] = tested on: BT-549; test: Cytotoxicity against human BT549 cells assessed as cell growth at 10 uM; conditions: Homo sapiens, BT-549; read-out: Activity; method in brief: as §2
[25] = tested on: OVCAR-3; test: Cytotoxicity against human OVCAR-3 cells assessed as cell growth at 10 uM; conditions: Homo sapiens, OVCAR-3; read-out: Activity; method in brief: as §1
[26] = tested on: NCI/ADR-RES; test: Cytotoxicity against human NCI/ADR-RES cells assessed as cell growth at 10 uM; conditions: Homo sapiens, NCI/ADR-RES; read-out: Activity; method in brief: as §1
[27] = tested on: MDA-MB-468; test: Cytotoxicity against human MDA-MB-468 cells assessed as cell growth at 10 uM; conditions: Homo sapiens, MDA-MB-468; read-out: Activity; method in brief: as §1
[28] = tested on: KM12; test: Cytotoxicity against human KM12 cells assessed as cell growth at 10 uM; conditions: Homo sapiens, KM12; read-out: Activity; method in brief: as §1
[29] = tested on: SF-539; test: Cytotoxicity against human SF539 cells assessed as cell growth at 10 uM; conditions: Homo sapiens, SF-539; read-out: Activity; method in brief: as §1
[30] = Growth inhibition of human NCI60 cells at 10 uM after 48 hrs by sulforhodamine B assay relative to control; conditions: Homo sapiens, NCI60, 48 h; read-out: GI
Method in brief: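 Single 10 µM dose across the 60-line panel for 48 h, with the same culture, TCA fixation and SRB 515 nm read-out. Inhibition % = 100 − growth %, given as the mean over the 60 cell lines.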

[31] = tested on: OVCAR-4; test: Cytotoxicity against human OVCAR4 cells assessed as cell growth at 10 uM; conditions: Homo sapiens, OVCAR-4; read-out: Activity; method in brief: as §1
[32] = tested on: SR; test: Cytotoxicity against human SR cells assessed as cell growth at 10 uM; conditions: Homo sapiens, SR; read-out: Activity; method in brief: as §1
[33] = tested on: UO-31; test: Cytotoxicity against human UO31 cells assessed as cell growth at 10 uM; conditions: Homo sapiens, UO-31; read-out: Activity; method in brief: as §1
[34] = tested on: DU-145; test: Cytotoxicity against human DU145 cells assessed as cell growth at 10 uM; conditions: Homo sapiens, DU-145; read-out: Activity; method in brief: as §2
[35] = tested on: SF-268; test: Cytotoxicity against human SF268 cells assessed as cell growth at 10 uM; conditions: Homo sapiens, SF-268; read-out: Activity; method in brief: as §1
[36] = tested on: HCT-116; test: Cytotoxicity against human HCT116 cells assessed as cell growth at 10 uM; conditions: Homo sapiens, HCT-116; read-out: Activity; method in brief: as §2
[37] = tested on: MCF7; test: Cytotoxicity against human MCF7 cells assessed as cell growth at 10 uM; conditions: Homo sapiens, MCF7; read-out: Activity; method in brief: as §1

Compound | growth at 10 µM [1] [%] | growth at 10 µM [2] [%] | growth at 10 µM [3] [%] | growth at 10 µM [4] [%] | growth at 10 µM [5] [%] | growth at 10 µM [6] [%] | growth at 10 µM [7] [%] | growth at 10 µM [8] [%] | growth at 10 µM [9] [%] | growth at 10 µM [10] [%] | growth at 10 µM [11] [%] | growth at 10 µM [12] [%] | growth at 10 µM [13] [%] | growth at 10 µM [14] [%] | growth at 10 µM [15] [%] | growth at 10 µM [16] [%] | growth at 10 µM [17] [%] | growth at 10 µM [18] [%] | growth at 10 µM [19] [%] | growth at 10 µM [20] [%] | also measured
CC(=O)Nc1cccc(-c2ccc(-c3ccnc(NC(=O)Nc4cc(C(F)(F)F)cc(C(F)(F)F)c4)n3)cn2)c1.Cl | 8.5 | 70.7 | -3.2 | 9.2 | 60.1 | 53.3 | 59 | -6.37 | 27.9 | 62.1 | 87.2 | 49.4 | 34.8 | 76 | 60.3 | -25.4 | 69.8 | 65.5 | 46.6 | 50.9 | growth at 10 µM [21]: -11.3%; growth at 10 µM [22]: 60.5%; growth at 10 µM [23]: 59.8%; growth at 10 µM [24]: 47.3%; growth at 10 µM [25]: 67.8%; growth at 10 µM [26]: 45.5%; growth at 10 µM [27]: -30.3%; growth at 10 µM [28]: 72.7%; growth at 10 µM [29]: 75.6%; inhibition of growth at 10 µM [30]: 50.9%; growth at 10 µM [31]: 7.08%; growth at 10 µM [32]: 68%; growth at 10 µM [33]: 54.7%; growth at 10 µM [34]: 89.2%; growth at 10 µM [35]: 83.6%; growth at 10 µM [36]: 50.5%; growth at 10 µM [37]: 7.95%
FC(F)(F)c1cc(Nc2nccc(-c3ccc(-c4ccccc4)nc3)n2)cc(C(F)(F)F)c1 | 83.3 | 124 | 110 | 86 | 113 | 93.4 | 110 | 98.5 | 94.1 | 91.6 | 86.8 | 98.8 | 91.5 | 77.8 | 99.9 | 99.1 | 101 | 87.3 | 85.3 | 91.6 | growth at 10 µM [21]: 80.1%; growth at 10 µM [22]: 96%; growth at 10 µM [23]: 115%; growth at 10 µM [24]: 106%; growth at 10 µM [25]: 114%; growth at 10 µM [26]: 101%; growth at 10 µM [27]: 110%; growth at 10 µM [28]: 105%; growth at 10 µM [29]: 95.8%; inhibition of growth at 10 µM [30]: 0.49%; growth at 10 µM [31]: 95%; growth at 10 µM [32]: 97.8%; growth at 10 µM [33]: 87.2%; growth at 10 µM [34]: 109%; growth at 10 µM [35]: 105%; growth at 10 µM [36]: 81.6%; growth at 10 µM [37]: 83.2%
